Measured values published in ChEMBL document CHEMBL1944582, “Pyrazolopyridine Inhibitors of B-Raf(V600E). Part 1: The Development of Selective, Orally Bioavailable, and Efficacious Inhibitors” (ACS Med Chem Lett, 2011).
Converted amounts (≈) assume the structure as drawn.

Columns and labels:
[1] = Clearance in CD-1 mouse; type: ADME, organism-based; settings: in vivo
In short: (§1)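 Some compounds were also given intravenously to mice. Clearance is reported in mL/min/kg and volume of distribution in L/kg.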

[2] = Volume of distribution in CD-1 mouse; type: ADME, organism-based; settings: in vivo; in short: as §1
[3] = Plasma protein binding in CD-1 mouse; type: ADME, cell-free; settings: read-out: PPB (converted)
[4] = Aqueous solubility of the compound in phosphate buffer at pH 6.5 after 24 hrs by HPLC analysis; type: physicochemical
[5] = Aqueous solubility of the compound in phosphate buffer at pH 7.4 after 24 hrs by HPLC analysis; type: physicochemical
[6] = biological target: T1, Serine/threonine-protein kinase B-raf (Homo sapiens, UniProt P15056, V600E); assay: Inhibition of full length human B-Raf V600E mutant expressed in baculovirus infected insect cells assessed as [gamma-33P]incorporation into MEK after 60 mins by scintillation counting
T1 sequence (P15056 2-766 V600E limits assumed): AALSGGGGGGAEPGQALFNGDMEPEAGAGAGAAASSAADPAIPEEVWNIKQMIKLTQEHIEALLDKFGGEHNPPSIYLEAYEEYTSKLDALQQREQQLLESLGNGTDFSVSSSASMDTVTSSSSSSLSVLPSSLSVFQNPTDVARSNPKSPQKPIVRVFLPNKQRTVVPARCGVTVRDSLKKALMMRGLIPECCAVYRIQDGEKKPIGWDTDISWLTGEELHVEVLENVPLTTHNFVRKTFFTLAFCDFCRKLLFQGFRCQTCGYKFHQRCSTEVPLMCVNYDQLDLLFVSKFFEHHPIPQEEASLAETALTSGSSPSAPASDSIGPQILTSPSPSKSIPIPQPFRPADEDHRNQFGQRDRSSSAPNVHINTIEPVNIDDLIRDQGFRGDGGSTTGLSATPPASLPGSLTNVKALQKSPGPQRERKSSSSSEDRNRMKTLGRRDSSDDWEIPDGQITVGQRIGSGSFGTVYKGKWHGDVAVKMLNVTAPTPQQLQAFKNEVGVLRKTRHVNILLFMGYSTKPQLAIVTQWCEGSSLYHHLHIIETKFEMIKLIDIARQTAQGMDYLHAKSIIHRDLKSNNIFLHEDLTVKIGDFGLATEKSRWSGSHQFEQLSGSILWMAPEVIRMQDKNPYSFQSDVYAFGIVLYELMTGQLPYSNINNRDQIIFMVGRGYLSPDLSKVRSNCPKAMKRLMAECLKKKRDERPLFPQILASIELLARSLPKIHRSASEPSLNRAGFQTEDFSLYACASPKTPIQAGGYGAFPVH

[7] = biological target: T1, Serine/threonine-protein kinase B-raf; assay: Inhibition of B-Raf V600E mutant-mediated Erk phosphorylation in human MALME-3M cells after 1 hr by fluorescence analysis; type: cell-based
In short: (§2)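 Cells were not stimulated, and inhibition was read against their basal ERK phosphorylation. This was the mechanistic cellular assay, run in both Malme-3M and A375 lines.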

[8] = biological target: T1, Serine/threonine-protein kinase B-raf; assay: Inhibition of B-Raf V600E mutant-mediated Erk phosphorylation in human A375 cells after 1 hr by fluorescence analysis; type: cell-based, A-375; in short: as §2
[9] = AUC in CD-1 mouse at 30 mg/kg, po; type: ADME, organism-based; design: dose 30 mg/kg, route oral; settings: plasma
In short: (§3)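 Single oral dose given to mice as a solution in 40% PEG400/10% ethanol/50% water, at 30 mg/kg or 100 mg/kg. Exposure is reported as AUC in μg h/mL.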

[10] = Oral bioavailability in CD-1 mouse at 30 mg/kg as a solution in 40% PEG400/10%ethanol/50% water; type: ADME, organism-based; settings: in vivo
[11] = AUC in CD-1 mouse at 100 mg/kg, po; type: ADME, organism-based; design: dose 100 mg/kg, route oral; settings: plasma; in short: as §3
[12] = Oral bioavailability in CD-1 mouse at 100 mg/kg as a solution in 40%PEG400/10%ethanol/50% water; type: ADME, organism-based; settings: in vivo
[13] = Oral bioavailability in CD-1 mouse at 10 mg/kg as formulation of 25% SDD; type: ADME, organism-based; settings: in vivo
In short: (§4)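 Oral dosing in mice used a 25% amorphous spray-dried dispersion on HPMCAS polymer, given at 10, 30, 60 and 100 mg/kg. Oral bioavailability (F) was determined at each dose.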

[14] = Oral bioavailability in CD-1 mouse at 60 mg/kg as formulation of 25% SDD; type: ADME, organism-based; settings: in vivo; in short: as §4
COLO 205 [15] = assay: Cytotoxicity against human COLO205 cells after 4 days by CellTiter-Glo assay; type: functional, cell-based; settings: COLO 205, 96 h
[16] = Inhibition of CYP450 at 25 uM; type: ADME
[17] = biological target: Voltage-gated inwardly rectifying potassium channel KCNH2 (Homo sapiens, UniProt Q12809); assay: Inhibition of human Erg at 100 uM
Sequence of Voltage-gated inwardly rectifying potassium channel KCNH2 (Q12809 whole entry): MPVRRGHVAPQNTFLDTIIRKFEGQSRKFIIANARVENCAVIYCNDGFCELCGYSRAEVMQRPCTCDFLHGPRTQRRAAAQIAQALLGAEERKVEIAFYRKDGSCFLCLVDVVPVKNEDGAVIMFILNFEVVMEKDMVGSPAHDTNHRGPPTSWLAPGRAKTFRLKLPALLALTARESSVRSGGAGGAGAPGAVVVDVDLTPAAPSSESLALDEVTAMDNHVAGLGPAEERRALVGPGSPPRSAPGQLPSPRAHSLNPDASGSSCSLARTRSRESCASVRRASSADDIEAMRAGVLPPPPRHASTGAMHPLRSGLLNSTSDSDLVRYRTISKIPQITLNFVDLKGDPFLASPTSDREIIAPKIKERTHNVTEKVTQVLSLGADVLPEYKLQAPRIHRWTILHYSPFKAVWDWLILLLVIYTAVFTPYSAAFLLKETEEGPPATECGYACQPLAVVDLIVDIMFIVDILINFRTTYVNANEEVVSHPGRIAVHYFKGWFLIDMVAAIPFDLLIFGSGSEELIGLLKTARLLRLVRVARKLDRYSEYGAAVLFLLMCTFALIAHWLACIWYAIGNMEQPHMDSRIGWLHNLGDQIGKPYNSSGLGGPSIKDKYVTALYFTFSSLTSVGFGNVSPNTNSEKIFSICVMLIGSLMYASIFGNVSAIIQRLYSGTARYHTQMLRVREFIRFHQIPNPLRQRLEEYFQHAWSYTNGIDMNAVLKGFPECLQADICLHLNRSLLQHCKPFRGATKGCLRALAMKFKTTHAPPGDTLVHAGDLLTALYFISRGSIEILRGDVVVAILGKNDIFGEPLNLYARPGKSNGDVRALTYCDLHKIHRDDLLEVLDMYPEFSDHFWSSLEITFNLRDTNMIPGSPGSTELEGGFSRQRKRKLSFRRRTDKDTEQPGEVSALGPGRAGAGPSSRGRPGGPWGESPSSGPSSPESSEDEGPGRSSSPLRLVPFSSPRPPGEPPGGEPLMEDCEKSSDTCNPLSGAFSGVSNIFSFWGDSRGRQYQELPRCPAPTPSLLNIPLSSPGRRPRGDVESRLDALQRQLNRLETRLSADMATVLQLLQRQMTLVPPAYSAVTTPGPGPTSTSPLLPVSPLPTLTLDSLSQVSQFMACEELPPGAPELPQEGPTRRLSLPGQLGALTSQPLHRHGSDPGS

Salmonella typhimurium = assay: Induction of mutagenesis in Salmonella Typhimurium by Ames test; type: toxicity, organism-based; settings: salmonella enterica subsp. enterica serovar typhimurium
COLO 205 [18] = assay: Antitumor activity against human COLO205 cells xenografted in po dosed mouse assessed as tumor growth inhibition administered QD for 17 days; type: functional; settings: COLO 205, po, 408 h
In short: (§5)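 Mice with established Colo205 xenografts received the spray-dried dispersion orally at ascending doses once daily for 17 or 20 days. Tumor growth inhibition is expressed as percent of vehicle control, and ED50 and ED90 are given in mg/kg.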

[19] = Oral bioavailability in CD-1 mouse at 30 mg/kg as formulation of 25% SDD; type: ADME, organism-based; settings: in vivo; in short: as §4
[20] = Oral bioavailability in CD-1 mouse at 100 mg/kg as formulation of 25% SDD; type: ADME, organism-based; settings: in vivo; in short: as §4
Mus musculus [21] = assay: Toxicity in human COLO205 cells xenografted mouse assessed as change in body weight at 125 mg/kg, po administered QD for 20 days; settings: in vivo, 480 h
Mus musculus [22] = assay: Toxicity in human COLO205 cells xenografted mouse assessed as change in body weight at 100 mg/kg, po administered QD for 17 days; settings: in vivo, 408 h
[23] = Oral bioavailability in CD-1 mouse at 2.5 to 80 mg/kg as formulation of 25% SDD; type: ADME, organism-based; settings: in vivo
In short: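 Oral bridging PK in mice used a 25% amorphous spray-dried dispersion on HPMCAS polymer at 2.5, 10, 40 and 80 mg/kg. Bioavailability (F) was derived per dose. The earlier solution vehicle was 40% PEG400/10% ethanol/50% water, with select intravenous dosing.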

COLO 205 [24] = assay: Antitumor activity against human COLO205 cells xenografted in po dosed mouse assessed as tumor growth inhibition administered QD for 20 days; type: functional; settings: COLO 205, po, 480 h; in short: as §5

| Compound | clearance [1] | Vd [2] | fraction unbound [3] | solubility at 24 h [4] | solubility at 24 h [5] | IC50 [6] | IC50 [7] | IC50 [8] | AUC [9] | bioavailability [10] | other results |
| --- | --- | --- | --- | --- | --- | --- | --- | --- | --- | --- | --- |
| CCCS(=O)(=O)Nc1ccc(F)c(C(=O)Nc2cnc3[nH]cc(Br)c3c2)c1F | 7.2 mL/min/kg | 0.24 L/kg | 0.006 | < 1 µg/mL | < 1 µg/mL | 3.4 nM | 39 nM | 190 nM | 49 µg·h/mL | 71% |  |
| CCCS(=O)(=O)Nc1ccc(F)c(C(=O)Nc2cnc(N)c(Br)c2)c1F |  |  |  |  |  |  | 310 nM | 1200 nM |  |  |  |
| CCCS(=O)(=O)Nc1ccc(F)c(C(=O)Nc2ccc(N)nc2)c1F |  |  |  |  |  | 920 nM | 2400 nM | > 3000 nM |  |  |  |
| CCCS(=O)(=O)Nc1ccc(F)c(C(=O)Nc2cnc3[nH]nc(Br)c3c2)c1F |  |  | 0.016 | 1 µg/mL (≈ 2.11 µM) | 3 µg/mL (≈ 6.33 µM) | 4 nM | 44 nM | 260 nM | 52.5 µg·h/mL |  |  |
| CCCS(=O)(=O)Nc1ccc(F)c(C(=O)Nc2cnc3[nH]ncc3c2)c1F | 15 mL/min/kg | 0.68 L/kg | 0.129 | 80 µg/mL (≈ 202 µM) | 150 µg/mL (≈ 379 µM) | 17 nM | 62 nM | 430 nM | 40 µg·h/mL | 100% |  |
| CCCS(=O)(=O)Nc1ccc(F)c(C(=O)Nc2cnc3[nH]ccc3c2)c1F | 1.9 mL/min/kg | 0.2 L/kg | 0.021 | 1 µg/mL (≈ 2.54 µM) | 4 µg/mL (≈ 10.1 µM) | 38 nM | 94 nM | 290 nM | 200 µg·h/mL | 76% |  |
| CCCS(=O)(=O)Nc1ccc(F)c(C(=O)Nc2cnc3[nH]cnc3c2)c1F |  |  |  |  |  | 61 nM | 2400 nM | > 3000 nM |  |  |  |
| CCCS(=O)(=O)Nc1ccc(Cl)c(C(=O)Nc2cnc3[nH]nc(OC)c3c2)c1F | 1 mL/min/kg | 0.11 L/kg | 0.009 | < 1 µg/mL | 2 µg/mL (≈ 4.53 µM) | 1.7 nM | 20 nM | 240 nM | 1080 µg·h/mL | 53% | AUC [11]: 50.7 µg·h/mL; bioavailability [12]: 1.2%; bioavailability [13]: 53%; bioavailability [14]: 19%; EC50 (COLO 205 [15]): 70 nM; inhibition (INH) [16]: Not Active; inhibition (INH) [17]: Not Active; Activity (Salmonella typhimurium): Non-toxic; ED50 (COLO 205 [18]): 11 mg/kg; ED90 (COLO 205 [18]): 50 mg/kg; bioavailability [19]: 28%; bioavailability [20]: 13%; Activity (Mus musculus [21]): Non-toxic; Activity (Mus musculus [22]): Non-toxic |
| CCCS(=O)(=O)Nc1ccc(F)c(C(=O)Nc2cnc3[nH]nc(OC)c3c2)c1F |  |  | 0.026 | 4 µg/mL (≈ 9.4 µM) | 9 µg/mL (≈ 21.2 µM) |  | 19 nM | 150 nM | 190 µg·h/mL | 48% | AUC [11]: 664 µg·h/mL; bioavailability [12]: 51%; bioavailability [23]: 19%; EC50 (COLO 205 [15]): 80 nM; inhibition (INH) [16]: Not Active; inhibition (INH) [17]: Not Active; Activity (Salmonella typhimurium): Non-toxic; ED50 (COLO 205 [24]): 20 mg/kg; ED90 (COLO 205 [24]): 80 mg/kg; Activity (Mus musculus [21]): Non-toxic; Activity (Mus musculus [22]): Non-toxic |
| CCCS(=O)(=O)Nc1ccc(F)c(C(=O)Nc2cnc3[nH]nc(N(C)C)c3c2)c1F |  |  | 0.092 | 290 µg/mL (≈ 661 µM) | 450 µg/mL (≈ 1030 µM) | 8.2 nM | 40 nM | 650 nM | 1.09 µg·h/mL |  |  |
| CCCS(=O)(=O)Nc1ccc(F)c(C(=O)c2c[nH]c3ncc(-c4ccc(Cl)cc4)cc23)c1F [VEMURAFENIB] |  |  |  |  |  |  |  |  |  |  | EC50 (COLO 205 [15]): 240 nM |
| CCCS(=O)(=O)Nc1ccc(F)c(C(=O)Nc2cccnc2)c1F |  |  |  |  |  | 3900 nM | 6700 nM | > 3000 nM |  |  |  |
| CCCS(=O)(=O)Nc1ccc(F)c(C(=O)Nc2cnc3[nH]nc(C)c3c2)c1F |  |  | 0.101 | 380 µg/mL (≈ 928 µM) | 740 µg/mL (≈ 1810 µM) | 12 nM | 86 nM | 830 nM | 18.3 µg·h/mL |  |  |
| CCCS(=O)(=O)Nc1ccc(Cl)c(C(=O)Nc2cnc3[nH]ncc3c2)c1F | 2.3 mL/min/kg | 0.17 L/kg | 0.029 | 15 µg/mL (≈ 36.4 µM) | 48 µg/mL (≈ 117 µM) | 6.3 nM | 56 nM | 560 nM | 147 µg·h/mL | 67% |  |
